HTRA1 inh – blocks human HTRA1 serine peptidase; Q92743; inhibition, % at 5.96 µM; recombinant HTRA1, FP-rhodamine activity-based probe, fluorescence polarization; actives 0.5% (n = 340,000); AID 504803; in the data active means inhibition above about 36%
Target sequence (Q92743 whole entry, looked up): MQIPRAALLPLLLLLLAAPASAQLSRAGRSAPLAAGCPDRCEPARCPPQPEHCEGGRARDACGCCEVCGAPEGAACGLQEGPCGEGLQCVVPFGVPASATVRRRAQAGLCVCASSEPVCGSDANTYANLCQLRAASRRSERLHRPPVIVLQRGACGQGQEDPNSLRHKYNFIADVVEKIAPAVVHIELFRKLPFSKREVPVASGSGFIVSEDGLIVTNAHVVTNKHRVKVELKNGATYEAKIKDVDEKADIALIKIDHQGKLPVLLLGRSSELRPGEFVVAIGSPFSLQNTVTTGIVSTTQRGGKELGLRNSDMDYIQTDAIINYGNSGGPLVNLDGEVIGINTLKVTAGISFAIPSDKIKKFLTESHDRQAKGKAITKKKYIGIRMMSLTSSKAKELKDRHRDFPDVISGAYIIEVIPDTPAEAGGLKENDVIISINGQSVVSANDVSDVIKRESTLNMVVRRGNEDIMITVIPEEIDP
SIAE inh – inhibitors of human sialic acid acetylesterase SIAE; Q9HAT2; SIAE FP-Rh probe binding, fluorescence polarization; inhibition, % at 9.66 µM; actives 0.69% (n = 370,000); AID 1053197;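 active means inhibition above a cutoff: mean of compounds within the control limits plus 3 SD of those, cut at about 17% in these data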
mABHD4 FP – ABHD4 (mouse) inhibition, primary FP screen; purified mABHD4, FP-Rh probe fluorescence polarization; Q8VD66; inhibition, % at 8.92 µM; actives 0.54% (n = 370,000); AID 720543;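 active means inhibition exceeding the mean over every tested compound plus 3 SD, cut at about 30% in these data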
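Assay system: wild-type mouse ABHD4 protein; compound: single nominal dose of 8.92 µM, 0.89% DMSO final; schedule: 45 min + 60 min at 25 °C; measured by: FP readout, ex 525 nm / em 598 nm; evaluation: % inhibition of FP-Rh probe binding versus controls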
rCAG binder-1 – binds r(CAG) RNA repeats; AID 651821; inhibition, % at 3 µM; actives 1.3% (n = 370,000); r(CAG) RNA repeat, TO-PRO-1 dye displacement fluorescence;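 active means inhibition above the plate cutoff, the mean of all test compounds on that plate plus 3 SD, cut at about 35% in these data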;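 further: higher means more dye released from RNA so lower well fluorescence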
TCR CD3 inh – human TCR-CD3 binding inhibition. AID 651800. actives 0.37% (n = 360,000). inhibition, % at 9.4 µM. TAMRA-labeled TCR probe fluorescence, biochemical; in the data active means inhibition above about 19%;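 further: recombinant mutant TCR 2C K166C tagged with TAMRA read by polarization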
rCAG bind conf – r(CAG) RNA repeat binding, confirmation; shares compounds with rCAG binder-1; TO-PRO-1 dye displacement fluorescence; inhibition, % at 3 µM; actives 70% (n = 4,300);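 active means inhibition above a per-plate cutoff, the mean inhibition of sample wells plus 3 SD, cut at about 35% in these data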;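 further: loss of TO-PRO-1 fluorescence as compound displaces dye from 1x1 AA loop RNA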
dCAG dye counter – DNA CAG dye complex inhibition counter-screen | d(CAG) DNA oligo TO-PRO-1 dye displacement, fluorescence | actives 94% (n = 4,300) | inhibition, % at 3 µM | AID 652068 | shares compounds with rCAG binder-1;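 active means inhibition above its plate's cutoff, the mean test-well inhibition plus 3 SD, cut at about 4.8% in these data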;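 further: hits displace the dye from DNA and so lower well fluorescence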
DNA CAG DR – DNA CAG dye complex inhibition, dose response counter-screen; AID 686960; DNA CAG/GTC duplex TO-PRO-1 dye displacement fluorescence; IC50, µM; shares compounds with rCAG binder-1; actives 20% (n = 250); in the data active means IC50 below about 10 µM
dCAG TOPRO ctr – DNA CAG dye complex inhibition, late stage dose response; shares compounds with rCAG binder-1; d(CAG) DNA duplex TO-PRO-1 dye displacement, fluorescence; IC50, µM; actives 80% (n = 30)
rCAG binder-2 – molecules binding r(CAG) RNA repeats, late stage dose response; shares compounds with rCAG binder-1; r(CAG) RNA TO-PRO-1 dye displacement, fluorescence; IC50, µM; actives 100% (n = 30); AID 720651
Each line names hits and unclear results; the compound was inactive in the other large screens (follow-up assays come after a bar, where shown). In the library only some 2.5% were active in any assay of this set; here they are far more common. Unless noted, how the calls were made is not given here.

Cc1cc(C(C)(C)C)cc(C)c1S(=O)(=O)N1CCN(C(=O)c2cc([N+](=O)[O-])c[nH]c2=O)CC1	rCAG binder-1 35 | rCAG bind conf 54 | dCAG dye counter 18
CCc1nnc(NC(=O)c2cnccn2)s1	none
CCOc1ccccc1-n1c(=S)sc2c(=O)n(-c3ccc(F)cc3)c(SCC(=O)O)nc21	none
CC(NC(=O)Cn1cnc2c1c(=O)n(C)c(=O)n2C)c1ccccc1 (centres undefined)	none
CN(c1ccc(OCC(=O)Nc2cc(Cl)ccc2C(=O)O)cc1)S(=O)(=O)c1ccc(F)cc1	rCAG binder-1 77 | rCAG bind conf 74 | dCAG dye counter 34 | DNA CAG DR 6.2 | dCAG TOPRO ctr 2.5 | rCAG binder-2 1.2
O=C(/C=C/c1cn(-c2ccccc2)nc1-c1ccccc1)Nc1ccc(C(=O)O)cc1	rCAG binder-1 44 | rCAG bind conf 73 | dCAG dye counter 34 | DNA CAG DR 7.7 | dCAG TOPRO ctr inactive | rCAG binder-2 6.8
COc1ccc(-n2c(O)c(/C=N/NS(=O)(=O)c3ccc(C)c([N+](=O)[O-])c3)c3ccccc3c2=O)cc1OC	rCAG binder-1 37 | rCAG bind conf 57 | dCAG dye counter 25
CC[N+]1=C(C)C(C)(C)c2cc(C)ccc21	none
COc1ccc(-c2cnnc(N/N=C/c3ccc(O)cc3)n2)cc1	none
C=CCNC(=O)c1onc(CSc2ccc(C(C)C)cc2)c1C(=O)O	rCAG binder-1 38 | rCAG bind conf inactive | dCAG dye counter inactive
Cc1cc(C)nc(SCC(=O)Nc2ccccc2[N+](=O)[O-])n1	none
Cc1ccc(-c2nc3ccc(C)cn3c2Cc2ccccc2C(F)(F)F)cc1	rCAG binder-1 36 (no result: HTRA1 inh) | rCAG bind conf inactive | dCAG dye counter inactive
Fc1ccc(-c2nc3ccc(Cl)cn3c2Cc2ccccc2C(F)(F)F)cc1	rCAG binder-1 38 (no result: HTRA1 inh) | rCAG bind conf inactive | dCAG dye counter inactive
CCNC(=S)NNC(=O)c1cccn(Cc2ccc(Cl)cc2)c1=O	none
Cc1cc(C)cc(N(C(=O)C(F)(F)F)C(C(=O)NC2CCCCC2)c2cccs2)c1 (centres undefined)	none
Cc1ccc(S(=O)(=O)NC(=O)Nc2cc(C)ccc2F)cc1	none
Cn1cccc1CC(=O)NNC(=S)Nc1ccc(F)cc1	none
Cc1cc(Br)cn2c(Cc3ccccc3C(F)(F)F)c(-c3ccc(F)cc3)nc12	rCAG binder-1 55 (no result: HTRA1 inh) | rCAG bind conf 43 | dCAG dye counter 11 | DNA CAG DR inactive
CS(=O)(=O)C1=NSC2=NC(=O)/C(=C\c3ccc(OC(=O)c4ccco4)c(Br)c3)C(=N)N21	rCAG binder-1 40 | rCAG bind conf 83 | dCAG dye counter 53
COc1cc(C2Nc3cccc4cccc(c34)N2)ccc1OC(C)=O	none (no result: SIAE inh, mABHD4 FP, rCAG binder-1, TCR CD3 inh)
CCOC(=O)[C@H]1[C@H]2COc3ccc(Br)cc3[C@@H]2N2C(=O)CN(Cc3ccc(C)cc3)C(=O)[C@@]12C	none
C/C(=N\Nc1c(Cl)c(Cl)nc(C(=O)O)c1Cl)c1ccc(O)cc1	rCAG binder-1 40 | rCAG bind conf inactive | dCAG dye counter 4.5
Cc1cc(NS(=O)(=O)c2ccc(NC(=O)Cc3ccc(Cl)c(Cl)c3)cc2)on1	rCAG binder-1 57 (no result: HTRA1 inh, TCR CD3 inh) | rCAG bind conf 63 | dCAG dye counter 24
Cc1ccc2cc(CN(C)S(C)(=O)=O)c(=O)[nH]c2c1	none (no result: HTRA1 inh)
C=CCN(c1ccccc1)S(=O)(=O)c1cccc(C(=O)NCC(c2ccc(F)cc2)N2CCOCC2)c1 (centres undefined)	none
Cc1ccc2ccc(S(=O)(=O)NCc3ccccn3)cc2c1	none
O=C(CSc1nnc(-c2cccnc2)s1)Nc1ccccc1	none
COc1ccc(CC(=O)Nc2ccc(S(=O)(=O)Nc3onc(C)c3C)cc2)cc1OC	none
CN1C(=O)C(=O)N(CC(=O)Nc2ccccc2OC(F)F)C1=O	none
COCCNC(=O)C[C@H]1CC[C@H]2[C@@H](COc3ccc(NS(=O)(=O)c4ccc(Cl)cc4)cc3C(=O)N2C)O1	none (no result: HTRA1 inh, TCR CD3 inh)
COC(=O)C1=C(C(=O)OC)SC(=C2C(=S)C(C)(C)N(C(=O)C(C)C)c3ccccc32)S1	none
CCCCCCSc1ccc([C@H]2N[C@@](CC(C)C)(C(=O)OC)[C@H]3C(=O)N(C)C(=O)[C@@H]23)cc1OC	none
COc1ccc(Cl)cc1-n1c(=S)sc2c(=O)[nH]c(SCC(=O)NCC3CCCO3)nc21 (centres undefined)	rCAG binder-1 41 | rCAG bind conf inactive | dCAG dye counter 6.6
Fc1ccc(-c2nc3ccc(Br)cn3c2Cc2ccccc2C(F)(F)F)cc1	rCAG binder-1 51 (no result: HTRA1 inh) | rCAG bind conf inactive | dCAG dye counter inactive
COc1ccc(-c2csc(Nc3ccc(S(=O)(=O)Nc4cc(C)on4)cc3)n2)cc1	rCAG binder-1 73 | rCAG bind conf 72 | dCAG dye counter 36
C[C@@H]1C(=O)N2N=Cc3ccccc3[C@H]2N2N=Cc3ccccc3[C@@H]12	none (no result: HTRA1 inh, TCR CD3 inh)
COc1cc(/C=C/C(=O)Nc2ccc(S(=O)(=O)Nc3onc(C)c3C)cc2)cc(OC)c1OC	rCAG binder-1 53 | rCAG bind conf 51 | dCAG dye counter 19
C[n+]1c(/C=C/c2ccc3c(c2)OCO3)ccc2ccccc21	none
Cc1cccc(C(=O)Nc2nnc(S(=O)(=O)N(C)Cc3ccco3)s2)c1	rCAG binder-1 36.5 | rCAG bind conf 37.4 | dCAG dye counter 13.5
Cc1ccc(-n2c(=S)sc3c(=O)n(-c4ccccc4C)c(SCC(=O)O)nc32)cc1C	rCAG binder-1 41 | rCAG bind conf 68 | dCAG dye counter 28
Cc1ccc(S(=O)(=O)NC(=O)C2(C)CCN2C(=O)Cc2ccc(-c3ccccc3)cc2)cc1 (centres undefined)	rCAG binder-1 58 (no result: HTRA1 inh) | rCAG bind conf 53 | dCAG dye counter 15
O=C(Nc1ccc(Cl)c(Cl)c1)Nc1ccc(N2CCCC2)c(S(=O)(=O)Nc2ccccc2Cl)c1	none
C=CCNC(=O)c1onc(CSc2cccc3ccccc23)c1C(=O)O	rCAG binder-1 40 | rCAG bind conf inactive | dCAG dye counter 5.2
Oc1ccc(C[C@H]2CNC(=S)N2C[C@H]2CCCN2C[C@H](Cc2ccccc2)N2C[C@H](Cc3ccc(O)cc3)N(CC3CCCCCC3)C2=S)cc1	none (no result: HTRA1 inh)
